Compounds with a hit are over-represented: about 4% of the library has one in this group of screens.
hERG protect – shields human hERG channel from block by proarrhythmic agents. CHO-hERG, FluxOR thallium flux, dofetilide IC70 present. AID 1511. Q12809. 310,000 compounds, 0.51% hits. activation (rescue from dofetilide block), less the hit threshold, % at 10 µM;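 active means activation above the mean of controls blocked by dofetilide plus 5 SD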;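 further: thallium influx through hERG after potassium depolarization seen as dye fluorescence rise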
KCNQ1 block – blocks the human KCNQ1 potassium channel | CHO-K1 KCNQ1, FluxOR thallium flux fluorescence; active compounds read high | B-score at 10 µM | 310,000 compounds, 1.3% hits | AID 2642;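 active means compounds whose thallium flux B-score, printed positive for inhibition, exceeds three library SD while starting fluorescence stays within three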;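 further: channel opened by potassium depolarization with thallium stimulus after 20 min compound exposure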
KCNK9 block – inhibitors of human KCNK9 two-pore domain potassium channel. Q9NPC2. HEK293 KCNK9, FluxOR thallium flux fluorescence; active compounds read low. B-score at 10 µM. 310,000 compounds, 1.2% hits;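 active means ratio B-score over 3 SD below the library mean, with starting fluorescence within 5 SD of its mean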;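 further: negative B-score means less thallium flux so channel inhibition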
PHOSPHO1 block – PHOSPHO1 (human) inhibition; Q8TCT1; recombinant PHOSPHO1, absorbance phosphatase assay; inhibition, % at 13.3 µM; 290,000 compounds, 1.1% hits; AID 1565; in the data active means inhibition above about 60%
KCNK3 inh – human KCNK3 channel inhibition, primary screen | O14649 | CHO-KCNK3 thallium flux, FluxOR fluorescence; active compounds read low | B-score at 10 µM | 340,000 compounds, 0.84% hits | AID 602410;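 active means B-score under library mean minus 4 SD, starting fluorescence ratio at most library mean plus 5 SD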;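 further: more negative B-score means stronger inhibition of thallium flux through KCNK3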
KCNQ1 pot – potentiators or activators of human KCNQ1 potassium channel; CHO-K1 KCNQ1, thallium flux FluxOR fluorescence; active compounds read high; B-score at 10 µM; 310,000 compounds, 0.35% hits; AID 2648;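 active means fluorescence ratio B-score, a plate-corrected score, at least three library SD, with initial intensity B-score within 5 SD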
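assay system = KCNQ1-transfected CHO-K1 cells | medium = assay buffer with matched DMSO | probe or stimulus = depolarizing K+/Tl+ stimulus, K2SO4 and Tl2SO4 each 12.5 mM in 5x stock | dosing = single dose | incubation = dye 90 min, compound 20 min, room temperature | detection = kinetic FluxOR fluorescence, 10 s baseline plus 110 s post-stimulus | evaluation = ratio B score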
KCNQ1 block val – human KCNQ1 channel inhibition, validation assay; inhibition, % at 10 µM; shares compounds with KCNQ1 block; KCNQ1 cell line, FluxOR thallium flux fluorescence; 1,600 compounds, 93% hits; AID 588353;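 active means primary screen active, with duplicate mean exceeding buffer control mean plus 3 SD of buffer wells, cut at about 28% in these data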;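 further: 0% = buffer control ratio and 100% = XE991 inhibitor control ratio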
CHO Tl flux – KCNQ1 inhibitor counter-screen hit in parental CHO cells; parental CHO-K1, FluxOR thallium flux fluorescence ratio; active compounds read low; zero means no signal rise above baseline; fluorescence ratio (Tl flux) at 10 µM; AID 588366; 1,600 compounds, 21% hits; shares compounds with KCNQ1 block;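 active means mean of duplicate thallium-flux fluorescence ratios in parental host cells more than 5 SD below the buffer control mean, cut at about 0.38 in these data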;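 further: ratio is peak minus minimum fluorescence divided by baseline fluorescence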
KCNQ1 ephys val – confirmation of human KCNQ1 potassium channel inhibitors by electrophysiology. shares compounds with KCNQ1 block. KCNQ1-CHO cells, automated patch clamp current. calls only at 10 µM. 490 compounds, 20% hits. AID 624120;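 active means KCNQ1 current drop exceeding 3 SD of negative control wells, seen in both duplicate runs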;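 further: steady state current during a 2 s step from -80 to +40 mV; negative values mean current inhibition and positive values mean potentiation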
KCNQ2 spec – selectivity of KCNQ1 inhibitors: inhibition of rat KCNQ2 channel | KCNQ2 cells, FluxOR thallium flux fluorescence | 1,600 compounds, 71% hits | shares compounds with KCNQ1 block | inhibition, % at 10 µM | AID 651746;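 active means mean percent inhibition of the KCNQ2 thallium signal more than 5 SD above the buffer-only control wells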;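 further: KCNQ2 expressed in CHO cells; 0% = buffer control wells and 100% = XE-991 inhibitor control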
KCNQ1 KCNE1 spec – selectivity of KCNQ1 inhibitors: inhibition of human KCNQ1/KCNE1 channel; shares compounds with KCNQ1 block; KCNQ1/KCNE1 cells, FluxOR thallium flux fluorescence; inhibition, % at 10 µM; 1,600 compounds, 77% hits; AID 652147;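 active means mean percent inhibition of duplicate wells above the buffer-only control mean plus 3 SD of those controls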;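 further: 0% = buffer only wells and 100% = XE-991 inhibitor control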
Target sequence (P51787 whole entry, looked up): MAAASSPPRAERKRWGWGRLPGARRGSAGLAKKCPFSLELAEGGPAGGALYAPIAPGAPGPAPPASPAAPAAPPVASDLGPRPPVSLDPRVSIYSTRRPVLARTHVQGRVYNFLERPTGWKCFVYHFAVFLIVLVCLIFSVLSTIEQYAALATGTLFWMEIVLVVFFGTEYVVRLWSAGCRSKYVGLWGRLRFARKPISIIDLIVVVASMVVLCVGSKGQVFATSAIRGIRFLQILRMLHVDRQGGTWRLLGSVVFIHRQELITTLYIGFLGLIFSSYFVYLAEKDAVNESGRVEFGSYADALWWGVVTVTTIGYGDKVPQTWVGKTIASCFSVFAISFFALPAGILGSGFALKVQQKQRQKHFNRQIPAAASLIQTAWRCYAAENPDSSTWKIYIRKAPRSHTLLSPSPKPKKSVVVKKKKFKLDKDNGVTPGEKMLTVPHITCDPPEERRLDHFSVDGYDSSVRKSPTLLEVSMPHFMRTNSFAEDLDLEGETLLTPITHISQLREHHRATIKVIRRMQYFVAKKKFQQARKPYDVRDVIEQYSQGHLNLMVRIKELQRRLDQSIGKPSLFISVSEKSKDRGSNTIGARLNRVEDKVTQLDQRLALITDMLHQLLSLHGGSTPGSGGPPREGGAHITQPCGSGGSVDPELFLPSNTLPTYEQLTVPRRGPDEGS
KCNK9 block conf – confirmation of human KCNK9 potassium channel inhibitors; HEK293 KCNK9 cells, FluxOR thallium flux fluorescence; shares compounds with KCNK9 block; inhibition, % at 10 µM; 4,900 compounds, 43% hits;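 active means thallium signal inhibited by more than 5 SD of the compound-free buffer control wells, on both duplicate plates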;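 further: 0% = assay buffer control wells without compound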
Kir2-1 spec – mouse Kir2.1 off-target activity of KCNK9 modulators; shares compounds with KCNK9 block; inhibition, % at 10 µM; Kir2.1 cells, FluxOR thallium flux fluorescence; 4,900 compounds, 4% hits;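 active means thallium signal drop more than 5 SD beyond the mean of the no-compound control wells, seen in both duplicate plates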;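 further: signal is fluorescence rise after thallium addition divided by baseline fluorescence; plate controls were assay buffer only for no effect and full block by chlorpromazine control for full effect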
HEK293 Tl ctr – second counter-screen for KCNK9 modulators: effect in non-induced cells; shares compounds with KCNK9 block; non-induced KCNK9-HEK293, FluxOR thallium flux; inhibition, % at 10 µM; 4,900 compounds, 40% hits; AID 492997;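 active means thallium signal drop beyond 5 SD of the untreated control mean, on both duplicate plates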;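 further: plate controls were buffer only IC0 wells for no effect and SID17386958 at its maximal inhibitory level for full effect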
KCNK3 confirm – human KCNK3 channel inhibition, confirmation assay; shares compounds with KCNK3 inh; CHO-KCNK3 thallium flux, FluxOR fluorescence; 0% buffer, 100% carvedilol maximal block; ratio percent of control, % at 10 µM; 2,400 compounds, 99% hits; AID 651638;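 active means ratio percent of control, averaged over triplicates, above buffer control mean plus 5 SD, cut at about 64% in these data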;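 further: ratio is the fluorescence rise from min to max over baseline after thallium stimulus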
KCNK3 noninduced – counter-screen for KCNK3 inhibitors: effect in non-induced cells; non-induced KCNK3 parental cells, FluxOR thallium flux; active compounds read low; shares compounds with KCNK3 inh; thallium flux ratio (lower = more inhibition) at 10 µM; 2,400 compounds, 40% hits; AID 651747;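 active means thallium flux ratio, averaged over three wells, more than 5 SD below the buffer control mean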;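 further: host cells are CHO cells without KCNK3 induction; ratio is peak minus trough fluorescence over baseline then normalized to buffer controls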
* hit, by the source's call; i = inactive; · = not tested or not shown; + = active, no number.

SMILES | hERG protect | KCNQ1 block | KCNK9 block | PHOSPHO1 block | KCNK3 inh | KCNQ1 pot | KCNQ1 block val | CHO Tl flux | KCNQ2 spec | KCNQ1 KCNE1 spec | KCNK3 confirm | KCNK3 noninduced | others
COc1ccc2c(c1)-c1nc(NC(=O)c3cccs3)sc1CC2 | -11 | 7* | -16* | 10 | i | i | 108* | 0.39 | 100%* | 190%* | · | · | KCNQ1 ephys val=i;KCNK9 block conf=75%*;Kir2-1 spec=i;HEK293 Tl ctr=35%*
CCN1C=C(Cc2ccccc2C)C2=C(C1)C(c1ccccc1C)C(C#N)=C(N)O2 (stereo unspecified) | -21 | 12* | -6.7* | 42 | -8.9* | i | 116* | 0.32* | 105%* | 104%* | 118* | 0.13*
O=C(CCCOc1ccc(Cl)cc1Cl)N1CCCc2ccccc21 | -11 | 8* | i | -7 | -11* | i | 112* | 0.41 | 92%* | 167%* | 122* | 0.14* | KCNQ1 ephys val=i;KCNK9 block conf=i;Kir2-1 spec=i;HEK293 Tl ctr=33%*
O=C(Nc1nc(-c2ccc(S(=O)(=O)N3CCCCCC3)cc2)cs1)c1cccs1 | -11 | i | i | 4 | i | i | · | · | · | · | · | ·
CC(C)OC(=O)CSc1nc(Cc2ccccc2)nc2ccccc12 | -24 | i | -15* | 23 | -11* | i | · | · | · | · | 97* | i | KCNK9 block conf=58%*;Kir2-1 spec=36%*;HEK293 Tl ctr=38%*
CC(C)(C)NC(=O)C(=O)NNC(=O)c1cccc([N+](=O)[O-])c1 | 0 | i | i | 49 | i | i | · | · | · | · | · | ·
COc1ccc(-c2ccc(C(c3c(C)[nH][nH]c3=O)c3c(C)[nH][nH]c3=O)o2)c([N+](=O)[O-])c1 | · | · | · | 10 | i | · | · | · | · | · | · | ·
Cn1ccnc1SCC(=O)Nc1cccc(C(F)(F)F)c1 | -3 | i | i | 10 | i | i | · | · | · | · | · | ·
Cc1nc2ccccc2c2c1CC(C(C)(Cl)Br)O2 (stereo unspecified) | -26 | 6* | i | -3 | -9.6* | i | 106* | 0.48 | 80%* | i | 127* | i | KCNQ1 ephys val=+
O=S(=O)(Nc1ccccc1O)c1ccc(-c2ccccc2)cc1 | -11 | 15* | i | 32 | -11* | i | 136* | 0.39 | 94%* | 76%* | 120* | i | KCNQ1 ephys val=i
Cc1ccc(CNC(=O)CN2C(C)CCCC2C)cc1 (stereo unspecified) | -4 | i | i | -7 | i | i | · | · | · | · | · | ·

Source: PubChem (several laboratories)
